Most compounds without a hit are left out; they make up all but 2.4% or so of the library.
EBV gp42 inh: Epstein-Barr virus gp42 inhibitors, primary screen, biochemical, uHTS, fluorescence polarization. Glycoprotein 42 (Epstein-Barr virus (strain AG876)), Q1HVG2. Fluorescence polarization binding assay, mP read-out. inhibition, % (tested at 21.74 µM). actives 0.42% (n = 220,000); in the data active means inhibition above about 50%
Runt-CBFb FRET: inhibitors of RUNX1 Runt–CBFb binding, primary screen, biochemical, FRET, Cerulean-Runt, Venus-CBFb, uHTS | actives 0.46% (n = 220,000) | Runt-related transcription factor 1 (Homo sapiens) + Core-binding factor subunit beta … | Cerulean-Runt/Venus-CBFb FRET ratio 530/480, 1 h | inhibition, % at 20 µM;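 active means inhibition over about 50% at 20 µM in the single-dose screen, limit read from the data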;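 further: 0% = DMSO wells and 100% = excess unlabeled CBFb competitor control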
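System: Cerulean-labeled Runt domain protein | Quantity: 100 nM of each labeled protein | Schedule: 1 h compound exposure, room temperature | Detection: Fluorescence energy transfer, 422 nm excitation, 530/480 nm emission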
Runt-SMMHC FRET: inhibitors of RUNX1 Runt–CBFb-SMMHC binding, primary screen, biochemical, FRET, Cerulean-Runt, Venus-CBFb-SMMHC, uHTS. Runt-related transcription factor 1 (Homo sapiens) + Core-binding factor subunit beta …. inhibition, % at 20 µM. Cerulean-Runt/Venus-CBFb-SMMHC FRET ratio 530/480, 1 h. AID 1434, 2008. actives 0.74% (n = 220,000);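 active means mean inhibition across duplicate retests at 20 µM reaching about 50%, limit read from the data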;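 further: 0% = DMSO wells and 100% = wells with excess untagged CBFb-SMMHC; inhibitors lower the FRET ratio by blocking Runt binding to CBFb-SMMHC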
MEX-5 binding: MEX-5 zinc finger RNA-binding disruptors – biochemical, C. elegans, fluorescence polarization, MLPCN library, primary screen | Zinc finger protein mex-5 (Caenorhabditis elegans), Q9XUB2 | actives 0.38% (n = 300,000) | AID 1832, 2009 | activity score (negative = inhibition of binding), % at 10 µM | MEX-5/FITC-TCR2 RNA binding; active compounds read low;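 active means inhibition past about -25% in most replicates, and total fluorescence under double the plate's negative control median, limit read from the data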;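 further: 0% = DMSO and -100% = 5 µM competing unlabeled TCR2 RNA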
Target sequence (Q9XUB2 whole entry, looked up): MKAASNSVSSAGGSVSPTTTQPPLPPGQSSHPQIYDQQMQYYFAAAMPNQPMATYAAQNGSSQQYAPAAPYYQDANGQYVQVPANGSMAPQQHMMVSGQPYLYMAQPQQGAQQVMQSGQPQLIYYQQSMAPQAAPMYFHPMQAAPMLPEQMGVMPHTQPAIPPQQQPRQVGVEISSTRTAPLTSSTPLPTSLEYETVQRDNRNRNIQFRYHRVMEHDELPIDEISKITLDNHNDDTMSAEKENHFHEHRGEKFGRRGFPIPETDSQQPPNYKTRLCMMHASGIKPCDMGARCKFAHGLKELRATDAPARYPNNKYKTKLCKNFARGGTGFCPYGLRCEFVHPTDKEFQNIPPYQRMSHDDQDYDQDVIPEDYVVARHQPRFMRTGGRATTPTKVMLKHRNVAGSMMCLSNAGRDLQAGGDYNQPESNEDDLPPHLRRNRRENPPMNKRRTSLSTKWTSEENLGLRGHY
LANA-H2A inh: blockers of LANA interaction with H2A/H2B – biochemical, FP readout, HTS, primary screen | Protein LANA1 (Human herpesvirus 8 type P (isolate GK18)), Q9QR71 | cell-free LANA-H2A/H2B peptide, fluorescence polarization | inhibition, % (concentration not given with the values) | actives 0.6% (n = 320,000); in the data active means inhibition mostly above about 10%, no sharp cut-off; inactive means mostly below about 6.7%
RanGTP-Impb inh: inhibitors of RanGTP-importin-beta interaction, primary screen, biochemical, FRET, CFP-Ran, YFP-importin-beta, homogeneous; Ran GTPase (GTP-bound) - importin-beta complex; actives 1.1% (n = 300,000); AID 2216, 2009; inhibition, % (test concentration not listed); cell-free CFP-Ran/YFP-importin-beta FRET ratio;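 active means more than half of the replicate wells show a fall in the fluorescence ratio signal beyond about 16%, limit read from the data, passing the limit was not always enough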;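 further: 0% = DMSO wells and 100% = Ran loaded with GDP instead of GTP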
Active calls of the source: *; u = inconclusive; x = not tested or not shown; + = active, no number; ! = a repeat was not active.

SMILES	EBV gp42 inh	Runt-CBFb FRET	Runt-SMMHC FRET	MEX-5 binding	LANA-H2A inh	RanGTP-Impb inh
CC1CN(CC(=O)N2CCc3[nH]c4ccccc4c3C2)CC(C)O1 (configuration not stated)	-2	-28	-7	-2	-4	28*
CCOC(=O)N1CCC(N2CCN(C3CCCC3)C(CCO)C2)CC1 (configuration not stated)	-9	0	2	-4	-1	-5
CC(=O)N=c1c(C#N)cc2c(=O)n3ccccc3nc2n1Cc1ccccc1	4	138*	81*	2	-3	32*
O=C(NCCCN=C1NS(=O)(=O)c2ccccc21)c1ccc(Cl)cc1	x	x	x	-1	-4	2
COC(=O)C(Cc1ccc(O)cc1)NC(=O)CCNC(=O)c1ccco1 (configuration not stated)	x	x	x	-1	0	-1
CN(C(=O)CSc1ncn[nH]1)C1(C#N)CCCCC1	x	x	x	x	4	x
CN(C)/C=C1\C=C2C(=O)c3ccccc3N2C1=O	-64	-341	80	x	150*	-476
COc1cccc2c1C(=O)c1c(O)c3c(c(O)c1C2=O)C[C@@](O)(C(C)=O)C[C@@H]3O[C@H]1C[C@H](N)[C@H](O)[C@H](C)O1	+	-20	-79	x	x	x
N#CC(c1nc2ccccc2nc1N1CCCCC1)S(=O)(=O)c1ccc(Cl)cc1 (configuration not stated)	x	-5	-18	x	x	x
Cc1cc(/C=C2\SC(=S)NC2=O)c(C)n1-c1cccc(O)c1	-66	-6	-25	2	-7	20*
Cc1cc(O)ccc1Nc1nc2ccccc2nc1Nc1ccc(O)cc1C	22	38	x	0	-1	37*
O=C1CSC(=S)N1/N=C/c1cc(Br)ccc1O	x	x	x	-5	-1	0
Cc1ccc(S(=O)(=O)NC(C(=O)Oc2ccc3c(C)c(Cl)c(=O)oc3c2)c2ccccc2)cc1 (configuration not stated)	-9	64*	59*	2	8	72*
Cc1cccc(N2CC(C(=O)OCC(=O)c3ccc(OC(=O)c4cccs4)cc3)CC2=O)c1C (configuration not stated)	1	-3	-5	2	2	-2
CCCn1nc(NC(=O)CC(C)C)c2cc3ccccc3nc21	-19	-4	23	2	2	27*
CCCCn1c(NC(=O)c2ccccc2)c(C#N)c2nc3ccccc3nc21	2	6	26	x	x	x
CCOC(=O)c1cc2c(=O)n3ccccc3nc2n(CCCOC)c1=NC(=O)C(C)(C)C	-12	56*	-21	1	9	0
CCCN(CC(=O)Nc1ccccc1OC)C(=O)c1cc(-c2ccccc2)nn1-c1ccccc1	x	x	x	x	49*	x
O=C(CN1C(=O)NC2(CCCCC2)C1=O)NCC(=O)Nc1ccc(F)c(F)c1	x	x	x	0	2	-1
Cc1noc(/C=C/c2ccc(-c3ccccc3Cl)o2)c1[N+](=O)[O-]	130*	-122	-262	2	-8	-87
CN(c1ccccc1)S(=O)(=O)c1cccc(NC(=O)CCNC(=O)c2ccccc2)c1	x	x	x	x	4	x
Cc1ccc(C)c(NC(=O)c2nnn(Cc3ccccc3)c2N)c1	-10	0	-32	-4	3	168*
C[C@H](NC(=O)C1CCC(CNC(=O)[C@@H]2CCCN2C(=O)OC(C)(C)C)CC1)C(=O)O (some centres not stated)	x	x	x	-1	-1	0
CCOC(=O)c1c(N)n(CC(C)NC(=O)C2CC2)c2nc3ccccc3nc12 (configuration not stated)	-15	74*	163*	x	x	x
CN(C)CCN1C(=O)C(=O)/C(=C(/O)c2ccc3c(c2)OCCO3)C1c1ccccn1 (configuration not stated)	-13	2	-1	-1	3	24*
SMILES	EBV gp42 inh	Runt-CBFb FRET	Runt-SMMHC FRET	MEX-5 binding	LANA-H2A inh	RanGTP-Impb inh
Cc1cc2nc3ccc(=[N+](C)C)cc-3sc2cc1N	-8	26	-6	-48*	x	6
Cc1ccc(S(=O)(=O)N[C@H](C(=O)Oc2ccc3c(C(F)(F)F)cc(=O)oc3c2)c2ccccc2)cc1	12	11	78*	-15	-2	33*
O=C1CCC(=O)N1c1nc2n(n1)C(c1ccccc1)C=C(c1ccc(Br)cc1)N2 (configuration not stated)	51*	-9	-90	-12	6	-14
COc1ccccc1-[n+]1c(C)cc(/C=C2\Sc3ccccc3N2C)cc1C	-105	6	63*	u	-51	1
CCn1nc(C)cc1C(=O)N1CCCC(C(=O)c2ccccc2SC)C1 (configuration not stated)	x	x	x	0	0	2
Cn1c(C(=O)NCc2ccccn2)cc2c(=O)n3ccccc3nc21	-10	27	97*	2	-5	9
CC(C)=NOc1nc(N(C)C)nc(N2CCOCC2)n1	-8	1	1	-3	0	5
CCCOC(=O)c1ccc(-c2ccc(C=O)o2)cc1	-7	-4	1	-2	x	-2
COc1ccc(CC(=O)O)cc1O	-5	3	2	-2	-1	-5
CCc1cc2c(CN3CCN(Cc4ccccc4)CC3)cc(=O)oc2cc1O	x	x	x	-1	-1	88*
O=C(COc1cccc(C(F)(F)F)c1)NNC(=O)Cn1c(=O)cnc2ccccc21	x	x	x	0	1	-7
Cn1c(=O)c2[nH]c(-c3ccccc3Cl)c(O)c2n(C)c1=O	65*	-16	-109	-13	x	-102
CCN1CCN(C(c2cccs2)C(C)NS(=O)(=O)c2ccccc2)CC1 (configuration not stated)	1	4	0	-1	2	2
Cc1ccc(C(=O)Oc2cccnc2)cc1[N+](=O)[O-]	-6	102*	2	-2	14	1
CCOC(=O)c1oc2cc(O)cc(C)c2c(=O)c1-c1cscn1	7	0	0	-2	26*	1
CC(=O)Nc1ccc(C2=NN(c3ccccc3)C(c3cccs3)C2)cc1 (configuration not stated)	-6	23	55*	0	-10	1
Cc1ccc(NC(=O)c2nc[nH]c2C(=O)N2CCN(C(=O)OC(C)(C)C)CC2)cc1	x	x	x	x	3	x
CCN(CC)CCNC(=O)CNC(=O)c1nn(-c2ccc(OC)cc2OC)c(=O)c2ccccc12	x	x	x	-3	-1	5

Assay outcomes (PubChem)
